This excerpt belongs to a sample that is enriched for hits.
HCT116 PTEN-null = PTEN-deleted cell growth suppression. HCT116 PTEN-null viability, CellTiter-Glo, 60 h; active compounds read low. viability, % at 10 µM. hit rate 1.2% among 140,000;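 active means viability at or below a set limit, 4 SD under the median of all tested compounds, cut at about 3.7% in these data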;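 further: PTEN knockout HCT116 line with beta catenin targeted HCT116 as companion control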
HUVEC inhibit = inhibitors of human endothelial cell proliferation; viability, % at 10 µM (by protocol); HUVEC proliferation, CellTiter-Glo luminescence, 72 h; active compounds read low; hit rate 1.1% among 86,000;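 active means viability at or below 30%; inactive means viability above 30%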;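 further: 100% = median luminescence of DMSO-only cell control wells on each plate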
bCat KO growth = beta-catenin-lacking colon tumor cell growth suppression; HCT116 beta-catenin knockout viability, CellTiter-Glo, 60 h; active compounds read low; viability, % at 10 µM; hit rate 1.5% among 140,000; AID 818;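 active means viability at or under a set limit, the compound median less 4 SD, cut at about 6% in these data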;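 further: 0% = Hyamine 1622 control at 20 µM and 100% = untreated cell control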
H69AR inhibit = blocks growth of human H69AR lung tumor cells; H69AR lung tumor viability, ATP luminescence, 72 h; active compounds read low; viability, % at 10 µM; hit rate 6% among 85,000; AID 598;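 active means viability at or below 40%; inactive means viability above 40%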;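 further: multidrug resistant small cell line overexpressing MRP-1 efflux transporter; 100% = mean luminescence of untreated control wells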
Fibroblast inh = blocks proliferation of human lung fibroblasts | LL 47 human lung fibroblast viability, ATP luminescence; active compounds read low | hit rate 1.1% among 85,000 | viability, % at 10 µM;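 active means viability at or below 50% in the single dose screen; inactive means viability above 50%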;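 further: compound exposure lasted 72 h before the ATP readout; 100% = median luminescence of untreated cell-only wells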
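Test system: LL 47 human lung fibroblasts; Quantity: 1,150 cells/well; Buffer or medium: IMEM plus 15% FBS; Dosing: tenfold compound dosing solution, DMSO at 0.1%; Timing: overnight cell rest, 72 h compound treatment at 37 °C; Detection: ATP-based CellTiter-Glo luminescent readout; Read-out basis: viability percentage against median untreated-cell control; Controls: cell-only wells, no compound.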
An asterisk follows results filed as active; x = no result shown.

SMILES	HCT116 PTEN-null	HUVEC inhibit	bCat KO growth	H69AR inhibit	Fibroblast inh
O=C(CSC(=S)N1CCN(c2ccccc2)CC1)Nc1nc(-c2ccccc2)c(-c2ccccc2)o1	87	x	86	x	x
CCCc1nnc(NC(=O)C(CC)OC(=O)c2cc(C)nc3ccccc23)s1 (stereo unspecified)	95	x	104	x	x
Cc1ccc2oc3c(c(=O)c2c1)C(c1cccc(O)c1)N(c1ccccn1)C3=O (stereo unspecified)	54	90	58	86	98
CCOC(=O)N1CCc2c(sc3c2C(=O)NC(c2ccccc2)N3)C1 (stereo unspecified)	66	56	84	32*	61
CC(=O)NC1(C(Cl)(Cl)Cl)Oc2ccccc2O1	92	x	69	x	x
O=S1(=O)N=C(Nc2ccc(O)c(CN3CCCCC3)c2)c2ccccc21	100	100	96	33*	x
CCOC(=O)c1ccc(Cn2c(-c3ccccc3)nnc2-c2ccccc2)o1	79	97	77	33*	91
COC(=O)c1[nH]c2cc(C)ccc2c1NC(=O)CN1CCN(C(=O)c2ccco2)CC1	90	84	86	62	87
O=C(c1cccc(S(=O)(=O)N2CCc3ccccc3C2)c1)N1CCN(c2ccc(O)cc2)CC1	64	x	69	x	x
CC1(C)Cc2c(c(-c3ccco3)nc3sc4c(NCCN5CCOCC5)ncnc4c23)CO1	1.4*	x	1.6*	x	x
COc1ccc(CN(CC2CCCO2)C(=O)CN2C(=O)C(C)Oc3ccc(C)cc32)cc1OC (stereo unspecified)	74	72	75	40*	103
COC(=O)[C@@H](N)CS	95	98	90	90	97
O=C(CC1(O)C(=O)N(C/C=C/c2ccccc2)c2ccccc21)c1ccccn1 (stereo unspecified)	10	34	13	24*	57
CCOc1cc2[nH]c(=O)n(CCc3ccc(OC)c(OC)c3)c(=O)c2cc1OCC	63	88	83	36*	96
COc1cc(C2Nc3ccc4ncccc4c3C3=C2C(=O)CCC3)cc(OC)c1O (stereo unspecified)	27	59	22	27*	56
CC/C(O)=C1\C(=O)CC(C)(C)CC1=Nc1ccccc1C	97	x	104	x	x
CCN1/C(=C/C=C/C=C/c2sc3ccccc3[n+]2CC)Sc2ccccc21	1.7*	x	1.2*	x	x
CC(=O)NC(CCCN1C(=O)c2ccccc2C1=O)c1nnn(C)n1 (stereo unspecified)	94	x	100	x	x
O=C(c1cn(-c2ccccc2)nc1-c1cccs1)N1CCN(c2ccccc2)CC1	26	53	30	11*	75
Cc1nc2c(=O)n(C)c(=O)n(C)c2nc1Cl	4	x	3.6*	x	x
c1ccc(CCc2ccccc2-c2nc(-c3ccccn3)no2)cc1	83	106	83	34*	93
CCN(CC)CCN1C(=O)c2oc3ccccc3c(=O)c2C1c1cccc(Br)c1 (stereo unspecified)	98	101	94	37*	101
CCCCOc1ncnc2c1[nH]c1ccc(OC)cc12	77	97	82	53	98
COC(=O)c1sc2ccccc2c1NC(=O)c1ccc(S(=O)(=O)N2CCC(C)CC2)cc1	60	x	73	x	x
CC(=O)N(C)c1ccc(OCC(O)Cn2c3ccc(Cl)cc3c3cc(Cl)ccc32)cc1 (stereo unspecified)	1.8*	x	2.8*	x	x
SMILES	HCT116 PTEN-null	HUVEC inhibit	bCat KO growth	H69AR inhibit	Fibroblast inh
Cc1ccc(Sc2nc3c(c(=O)[nH]c(=O)n3C)n2CCc2ccccc2)cc1	2.8*	68	11	14*	82
COc1ccc(S(=O)(=O)N(C)CC(=O)N2CCN(Cc3ccccc3)CC2)cc1C	97	105	81	94	105
COc1ccccc1N=c1oc2cc(O)ccc2cc1C(N)=O	65	x	64	x	x
O=C(COC(=O)Cc1ccc(S(=O)(=O)N2CCCCC2)s1)Nc1ccc2c(c1)OCO2	101	92	102	25*	103
O=C(CS(=O)c1ccc(C(F)(F)F)cc1[N+](=O)[O-])Oc1ccc(Cl)cc1 (stereo unspecified)	86	58	80	21*	88
O=C(CN1C(=O)c2ccccc2C1=O)Nc1cccc(S(=O)(=O)Nc2ccccc2Cl)c1	96	x	90	x	x
Cc1ccc(C(=O)N/N=C\c2ccc([N+](=O)[O-])s2)cn1	2.6*	x	2.4*	x	x
COC(=O)C1C(=O)C=C(Nc2ccc(F)cc2)CC1c1ccc(OC)cc1 (stereo unspecified)	99	x	105	x	x
Cc1ccc(S(=O)(=O)/N=C(\Sc2ccccc2)c2ccccc2)cc1	92	35	87	41	60
COc1ccc(CN(C)C2CCCCC2)cc1	91	102	100	86	102
COc1ccccc1NC(=O)c1nc[nH]c1C(=O)Nc1ccccc1OC	82	95	83	39*	91
COC(=O)c1[nH]c2ccc(Br)cc2c1NC(=O)CN1CCN(C2CCCCC2)CC1	1.8*	5.7*	1.7*	2.9*	16*
COc1ccccc1N1CCN(c2nc(C)nc3c2oc2ccccc23)CC1	20	43	17	41	53
O=C(Nc1ccc(Cl)cc1)Nc1ccc2c(c1)N1CCN=C1S2	27	62	25	35*	102
CCOC(=O)c1ccc(N=C2C(=S)N(c3ccc(C(=O)OCC)cc3)C(=N)N2/N=C/c2ccccc2)cc1	94	74	92	0.9*	92
Cc1cccc(NC(=O)C(=O)NCCCc2ccccc2)c1	102	x	93	x	x
O=C(O)CCC(=O)Nc1ccc(Sc2ccc([N+](=O)[O-])cc2)cc1	95	x	106	x	x
COc1cccc2c1C(=O)c1c(O)c3c(c(O)c1C2=O)C[C@@](O)(C(C)=O)C[C@@H]3O[C@H]1C[C@H](N)[C@H](O)[C@H](C)O1	0.8*	x	0.8*	x	x
CC1(C)CC(=O)C2=C(C1)N(c1ccc(F)cc1)C(=O)CC2c1ccsc1 (stereo unspecified)	91	95	90	86	101
Cc1cccc2sc(NC(=O)c3ccc(NS(=O)(=O)c4cccs4)cc3)nc12	87	x	91	x	x
COc1cccc([C@@H]2Oc3ccc(OC)cc3C(=O)[C@H]2OC(=O)NCc2ccc3c(c2)OCO3)c1	68	x	78	x	x
C/C(=N/NS(=O)(=O)c1ccc(Cl)cc1)c1cccc(NC(=O)c2ccc(Cl)cc2Cl)c1	92	x	94	x	x
O=C(N/N=C/c1ccc([N+](=O)[O-])s1)c1ccncc1	2.5*	x	2.5*	x	x
Cc1ccc(C23CC4CC(CC(NC(=O)N5CCN(C)CC5)(C4)C2)C3)cc1	1.6*	72	1.5*	83	85
COc1cccc(CC(=S)N2CCOCC2)c1	101	x	91	x	x
SMILES	HCT116 PTEN-null	HUVEC inhibit	bCat KO growth	H69AR inhibit	Fibroblast inh
O=C(NCC1CCCO1)C(c1cccs1)N(Cc1cccs1)C(=O)Cn1nnc(-c2cccs2)n1 (stereo unspecified)	71	94	76	83	103
CC(=O)OCCNc1cc(Sc2nc3ccccc3[nH]2)c2nonc2c1[N+](=O)[O-]	1.5*	x	1.6*	x	x
Nc1c(C(=O)NCCN2CCOCC2)c2nc3ccccc3nc2n1-c1ccccc1	75	96	78	36*	98
CC1=C(C(=O)OCCNC(=O)c2ccccc2O)C(c2ccccc2[N+](=O)[O-])C(C(=O)OCC2CCCO2)=C(C)N1 (stereo unspecified)	60	x	63	x	x
CCC(=O)Nc1cc(-c2nn(C)c(=O)c3ccccc23)ccc1OC	101	x	95	x	x
Cc1ccc(NC(=O)c2c(O)c3ccccc3n(C)c2=O)nc1	60	126	77	13*	31*
C=CCn1c(SCc2ccc(C(=O)OC)cc2)nnc1-c1sc(N)nc1C	96	x	98	x	x

High-throughput results (PubChem)
